Screening data (PubChem)
MT stabilize HCS: microtubule stabilization, imaging screen; AID 2205; 0.83% of 200,000 active; % tubulin-high responders, % at 10 µM; HeLa tubulin immunostaining HCS, 24 h; share of cells brighter than vehicle mean+2SD;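 active = plate Z-score above 3 for both tubulin-high and condensed-nucleus cell shares, with cell loss under 80%, at 10 µM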;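 also: anti alpha tubulin signal scored within the nucleus-defined area of each cell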
Ba/F3 V617F tox: loss of viability in JAK2V617F-driven Ba/F3 cells; Ba/F3 EpoR-JAK2V617F viability, ATP luminescence; AID 1446; inhibition, % at 5.6 µM; 1.1% of 220,000 active;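 active = inhibition above the campaign mean plus 3 SD over all tested compounds, cut at about 24% in these data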;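 also: cytokine-independent growth of Ba/F3 cells driven by EpoR plus mutant JAK2; 0% = DMSO-treated cells and 100% = JAK inhibitor I control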
BaF3 tox: counter-screen for JAK2V617F inhibitors: parental Ba/F3 viability inhibitors; 1.1% of 220,000 active; inhibition, % at 5.6 µM; CellTiter-Glo ATP luminescence;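 active = inhibition above a per-campaign cutoff, the mean inhibition of all tested compounds plus 3 SD, cut at about 27% in these data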;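 also: 0% = DMSO wells and 100% = JAK Inhibitor I control wells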
APP 5UTR inh: APP translation inhibition. 0.82% of 190,000 active. inhibition, % at 2 µM. SH-SY5Y APP 5'UTR-luciferase reporter, luminescence. AID 1285;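 active = inhibition above a set limit, derived from the sample mean plus 3 SD, cut at about 45% in these data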
Lmaj promast: inhibitors of Leishmania major promastigote growth. Leishmania major promastigotes, resazurin fluorescence viability. inhibition, % at 10 µM. 9% of 200,000 active; in the data active = inhibition above about 50%;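 also: promastigotes grown with compound for 44 hours at 28 °C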
b-catenin transl: modulators of beta-catenin nuclear translocation | HeLa beta-catenin nuclear translocation, immunofluorescence imaging | AID 1665 | 0.3% of 190,000 active | nuclear translocation activity, % at 5 µM;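 active = nuclear translocation activity above 50% at 5 µM, with a well cell count of 50 or more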;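 also: per-cell ratio of nuclear to cytoplasmic median beta-catenin stain intensity; plate controls were DMSO negative control for no effect and GSK-3 inhibitor IX positive control for full effect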
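Test system: human HeLa cell line; Doses: 5 µM primary, 0.02–20 µM confirmation; Incubation: 24 h compound exposure, 37°C; Detection: beta-catenin immunofluorescence imaging with DAPI; Read-out: beta-catenin nuclear/cytoplasmic ratio, % activation.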
An asterisk follows results filed as active; · = not tested or not shown. An excerpt weighted towards active compounds, which were near 9.6% of everything screened.

SMILES | MT stabilize HCS | Ba/F3 V617F tox | BaF3 tox | APP 5UTR inh | Lmaj promast | b-catenin transl
O=C(/C=C/c1ccccc1)NC(=S)Nc1ccccc1C(=O)NC1CCCCC1 | 3 | 1 | 5 | -10 | 100* | ·
COC(=O)c1ccc(NC(C)=O)cc1O | 1 | 2 | 9 | -7 | -7 | 0
COc1ccc(C(=O)Nc2ccc(N3CCCC3)cc2)cc1 | 1 | -2 | 4 | -20 | 92* | ·
COc1cccc2sc(NN)nc12 | 3 | 2 | 2 | -26 | 60* | -1
O=C(NC1CCCCC1)N1CCN(C(c2ccccc2)c2ccccc2)CC1 | 1 | -2 | 2 | 14 | 38 | ·
COc1ccc(CCC(=O)N2CCN(C3CCCCC3)CC2)cc1 | 3 | 1 | 4 | 5 | 56* | 2
Cc1ccc(C(C(=O)NC2CCCCC2)N(Cc2ccccc2)C(=O)Cc2c[nH]c3ccccc23)o1 (stereo not drawn) | 4 | -2 | 0 | -14 | 16 | 0
COc1ccc(-c2nc(-c3cccs3)c(-c3cccs3)[nH]2)cc1OC | 1 | -3 | 3 | 7 | 100* | -7
CC(=O)/C=C1/C(=O)Nc2ccccc21 | 4 | 4 | 10 | 9 | 94* | 0
CCCCCCCC[n+]1c(C)n(-c2ccccc2)c2ccc(NC(C)=O)cc21 | 5 | 87* | 74* | -9 | 99* | -2
c1ccc2c(NCC3CCCO3)nc(N3CCCCC3)nc2c1 (stereo not drawn) | 1 | -3 | 8 | -2 | 67* | -1
COc1ccc(S(=O)(=O)N(C)C)cc1NC(=O)COC(=O)CC1CCCC1 | 2 | 1 | 7 | 0 | 0 | 2
O=C1CCN(C(=O)c2cccs2)c2ccccc21 | 5 | 0 | 7 | -10 | -3 | 0
Cn1ncc2c(NCc3ccccc3)ncnc21 | 8 | -1 | 0 | 20 | -3 | 2
O=C(C(c1ccccc1)c1ccccc1)N1CC[C@@]2(O)CCCC[C@H]2C1 | · | 2 | 2 | · | · | 2
O=c1c(Br)c(N2CCCC2)cnn1-c1ccccc1 | 3 | 0 | 4 | -93 | 33 | -3
O=C(NC(=S)Nc1cccc(Cl)c1N1CCCCC1)c1ccc2c(c1)OCCO2 | 29* | -1 | 5 | 12 | 97* | 86*
CCCN1Cc2cccc(C(=O)NC(CC(=O)OCC)c3ccc(OCC)c(OC)c3)c2C1=O (stereo not drawn) | 2 | 6 | 13 | -3 | 8 | 3
Cc1cccc(C)c1OCc1nc2ccccc2c(=O)n1/N=C/c1c[nH]c2ccccc12 | 4 | -3 | 3 | 16 | 96* | 2
CN(c1ccccc1)C1CCCCC1NS(=O)(=O)c1ccc(Cl)cc1 (stereo not drawn) | 2 | -2 | 3 | -8 | 35 | 3
CC1=C(C(=O)Nc2ccccc2C(F)(F)F)C(c2sccc2C)NC(=S)N1 (stereo not drawn) | 10 | 4 | 3 | 14 | 2 | -1
O=C(N/N=C/c1ccc(-c2ccccc2Cl)o1)c1ccccc1 | 32* | 2 | 6 | -30 | 37 | ·
COc1ccc(/C=C/C(=O)NC(=S)Nc2cc3oc4ccccc4c3cc2OC)cc1 | 1 | 0 | 5 | -20 | 50* | -2
CC(=O)c1cc(CN2CCC(N3CCC(C(=O)NC(C)C)CC3)CC2)cs1 | 3 | -1 | 5 | 0 | -4 | 1
Cc1cc(Cl)ccc1OCCCC(=O)NN | 3 | 1 | 2 | 15 | -8 | -5
SMILES | MT stabilize HCS | Ba/F3 V617F tox | BaF3 tox | APP 5UTR inh | Lmaj promast | b-catenin transl
O=C(c1ccccc1)N(Cc1cccs1)C1CCS(=O)(=O)C1 (stereo not drawn) | 3 | -3 | 2 | 2 | -2 | -5
Cc1ccc(NC(=S)N2CCCCC2CO)cc1C (stereo not drawn) | 2 | -2 | -4 | -9 | 3 | 0
COc1ccc(CNC(=O)C(c2ccc(C)o2)N(Cc2cccs2)C(=O)Cc2cccs2)cc1 (stereo not drawn) | 5 | 0 | 1 | 9 | 87* | -3
CC/C(=N/Nc1ccc(Cl)cc1)c1cnnc(SC)n1 | 2 | -1 | 2 | -8 | 54* | 0
Cc1cc(-c2nc3ncccc3o2)ccc1NC(=S)NC(=O)C(C)C | 5 | 3 | 8 | -27 | -2 | 0
Cc1cccc(NC(=O)c2nc[nH]c2C(=O)Nc2ccccc2[N+](=O)[O-])c1 | 3 | -2 | 2 | -2 | 57* | -5
CC(C)OCCCNC(=O)C(NS(=O)(=O)c1ccc2c(c1)c(=O)n(C)c(=O)n2C)c1ccccc1 (stereo not drawn) | 5 | -2 | 3 | -2 | 0 | -5
CCOc1ccc(S(=O)(=O)N2CCN(c3ccc(OC)cc3)CC2)c2cccnc12 | 4 | 2 | 4 | -1 | 16 | 1
Cc1cccc(C)c1NC(=O)C(c1ccc([N+](=O)[O-])cc1)N(C)C(=O)c1ccccn1 (stereo not drawn) | 2 | 2 | 3 | -8 | 2 | -2
COc1ccc(CN2CCC(CO)(Cc3cccc(C(F)(F)F)c3)CC2)cc1Cn1cccn1 | 3 | -2 | 5 | -4 | 81* | 0
COC(=O)C(NC(=O)COc1ccccc1)(Nc1nc2c(s1)CCCC2)C(F)(F)F (stereo not drawn) | 2 | -4 | 2 | -26 | 65* | 6
CCOC(=O)CC(NS(=O)(=O)c1ccc(NC(C)=O)cc1)c1ccc(OCC)cc1 (stereo not drawn) | 4 | 3 | 7 | 10 | 5 | 2
CCCCNC(=O)Nc1nnc(C(C)(C)C)s1 | · | 0 | -1 | · | · | 0
O=C(N/N=C/c1cccnc1)c1ccc(CN2c3cccc4cccc(c34)S2(=O)=O)cc1 | 2 | 0 | 3 | 1 | -2 | -2
CCCCN(C)C1CCN(C(=S)Nc2cccc(OC)c2)CC1 | 2 | -3 | 3 | -1 | 80* | -1
Cc1ccc(C(C[N+](=O)[O-])c2c(C)[nH]n(-c3ccccc3)c2=O)cc1 (stereo not drawn) | 2 | -2 | 6 | -18 | 97* | -1
CCCCCOc1ccc2oc(=O)c3c(c2c1)CCCN3C(=O)CN1CCCC(C(=O)OCC)C1 (stereo not drawn) | 1 | -6 | 1 | -4 | 19 | ·
CCN(C(=O)COc1cc(=O)n(C)c2ccccc12)c1cccc(Cl)c1 | 2 | -1 | 3 | -11 | 62* | ·
Cc1cnc(NC(=O)c2c(O)c3cccc4c3n(c2=O)CCC4)s1 | 1 | 1 | 1 | -3 | -4 | 3
CCCN1CCC(NC(=S)Nc2ccc([N+](=O)[O-])cc2)CC1 | 2 | 0 | 0 | 2 | 83* | 1
CCOc1cc(C(c2c(C)[nH][nH]c2=O)c2c(C)[nH][nH]c2=O)ccc1OCc1ccc([N+](=O)[O-])cc1 | 2 | -4 | 3 | · | 100* | 3
Cc1cccc2nc(COc3ccc(-c4ccccc4)cc3)cn12 | 4 | 44* | 38* | -39 | -4 | 7
N#Cc1ccccc1NC(=O)Nc1ccc(Cl)cc1 | 3 | -7 | 2 | -18 | 1 | 0
C=C(C)c1cccc(C(C)(C)NC(=O)NC(c2ccccc2)c2ccc(OC)cc2)c1 (stereo not drawn) | 3 | 2 | 10 | 21 | 98* | -1
Fc1cccc(NC(=S)N2CCCC2)c1 | 2 | -2 | 3 | 14 | 63* | -2
CCOC(=O)c1cc(C#N)c(Oc2ccccc2)nc1-c1ccccc1 | 1 | 1 | 2 | -10 | 2 | -3
COc1ccc(N2CCN(C(CNC(=O)c3ccc4c(c3)OCO4)c3cccnc3)CC2)cc1 (stereo not drawn) | 6 | -2 | 0 | -19 | 90* | -2
